Only some compounds are listed: those with a hit (about 2.3% of all), similar ones and a draw of the others.
TAAR1 antag: antagonists of human TAAR1. Q96RJ0. CHO RD-HGA16 TAAR1, Fluo-8 calcium fluorescence, antagonist. inhibition, % at 3 µM. 1.5% of 360,000 active;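 active = inhibition above a per-plate cutoff, the mean inhibition of test compounds on that plate plus 3 SD, cut at about 49% in these data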;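 also: 0% = DMSO plus EC80 beta-PEA response and 100% = DMSO alone without agonist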
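System: RD-HGA16 CHO cells with stable hTAAR1 and Gα16 | Probe or stimulus: EC80 β-phenethylamine stimulus | Dosing: 3 µM, single point | Times: Dye loading 75 min at 37 °C, then 30 min room temperature | Measured by: Fluo-8 calcium-sensitive fluorescence | Read-out basis: % inhibition of agonist calcium response | Replicates: n of 1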
OXTR ag: human OXTR agonism; P30559; CHO-OTR cells, Fluo-8 calcium fluorescence; normalized: DMSO 0%, oxytocin 100%; activation, % at 3 µM; 0.32% of 320,000 active; AID 2435;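 active = activation above the mean of all tested compounds plus 3 SD, cutoff set per screening run, cut at about 20% in these data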;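 also: peak over basal fluorescence ratio from a 100 s FLIPR kinetic read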
V1aR counter: V1a receptor agonism, counter-screen for OXTR agonists. P37288. CHO-V1R cells, Fluo-8 calcium fluorescence, agonist mode; 0% DMSO, 100% 3 nM vasopressin. activation, % at 3 µM. 0.25% of 320,000 active. AID 2797;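 active = activation above the mean activation of all tested compounds plus 3 SD, per screening run, cut at about 20% in these data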;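 also: signal is peak over basal fluorescence ratio across a 100 second FLIPR read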
Target sequence (P37288 whole entry, looked up): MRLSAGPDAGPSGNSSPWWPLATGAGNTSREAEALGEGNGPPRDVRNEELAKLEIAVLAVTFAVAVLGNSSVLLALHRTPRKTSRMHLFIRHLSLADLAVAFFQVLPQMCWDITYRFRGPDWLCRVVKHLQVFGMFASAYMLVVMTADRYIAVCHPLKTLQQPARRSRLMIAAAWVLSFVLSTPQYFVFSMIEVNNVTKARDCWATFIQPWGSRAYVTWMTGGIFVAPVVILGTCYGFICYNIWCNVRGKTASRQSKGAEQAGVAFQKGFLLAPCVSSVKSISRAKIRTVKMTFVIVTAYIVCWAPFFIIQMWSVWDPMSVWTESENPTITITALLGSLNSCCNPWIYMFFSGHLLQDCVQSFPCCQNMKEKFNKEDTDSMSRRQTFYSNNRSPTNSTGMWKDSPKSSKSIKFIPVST
TAAR1 ag: human TAAR1 agonism; CHO RD-HGA16 TAAR1, Fluo-8 calcium fluorescence; vehicle wells 0%, saturating PEA agonist 100%; activation, % at 3 µM; 0.99% of 360,000 active;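 active = activation above the mean activation of all test compounds in the run plus 3 SD, cut at about 38% in these data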
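Assay system: CHO-derived RD-HGA16 cells with stable Gα16 and human TAAR1; timing: 17-24 h seeding, 75 min 37 °C dye, 30 min RT; read-out: % activation from peak over basal fluorescence ratio, DMSO-to-PEA scaled; measured by: kinetic Fluo-8 calcium fluorescence; benchmarks: low control DMSO, high control PEA (EC100); doses: 3 µM single concentration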
OXTR potentiate: potentiators of human oxytocin receptor; P30559; CHO-OTR cells, Fluo-8 calcium fluorescence, potentiator mode; 0% = oxytocin EC15, 100% = EC100; activation, % at 3 µM; 0.061% of 320,000 active; AID 2445;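 active = activation above that plate's cutoff, the mean activation of tested compounds plus 3 SD, cut at about 6.6% in these data, passing the limit was not always enough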;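 also: 100% uses oxytocin at 75 nM as the full agonist control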
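Replication – single well per compound, singlicate · Assay system – CHO cell line stably expressing human OTR · Timing – 6 min pre-incubation, 100 s read · Measure – normalized max/min fluorescence ratio, % activation · Doses – 3.0 µM, one dose · Detection – Fluo-8 calcium dye fluorescence · Probe or stimulus – oxytocin near EC15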
An asterisk follows results filed as active; x = no result shown.

SMILES | TAAR1 antag | OXTR ag | V1aR counter | TAAR1 ag | OXTR potentiate
COc1ccc(S(=O)(=O)N[C@@H](Cc2ccccc2)C(=O)N2CC[C@@]3(O)CCCC[C@H]3C2)cc1 | 35 | 1 | 0 | 14 | -14
OCCCNc1cc(-c2ccnc(Nc3cccc(Cl)c3)n2)ccn1 | 80* | 4 | 3 | 17 | -13
C=CCNc1nc(-c2sc(NC(=O)C(C)(C)C)nc2C)c(-n2cc(-c3ccccc3)nn2)s1 | 61* | x | x | 7 | x
CCC1Nc2ncnc(N3CCc4ccccc4C3)c2N(Cc2ccc(Cl)cc2)C1=O (stereo not drawn) | -1 | -1 | 1 | 40* | -9
CCOc1ccc(Cl)cc1-c1cc(C(=O)NCc2cc(C(F)(F)F)cc(C(F)(F)F)c2)[nH]n1 | -13 | x | x | 0 | x
Cc1c(C(N)=O)sc2ncn(CC(=O)NCCc3ccccc3)c(=O)c12 | -18 | 0 | 1 | 1 | -1
CCOC(=O)c1ccc(NC(=S)N2CCSC2c2c(F)cc(F)cc2F)cc1 (stereo not drawn) | 44 | 7 | 8 | 25 | -14
O=C(N[C@H](C(=O)N1CCC[C@H]1C(=O)NC1CCCC1)C1CCCCC1)c1nccs1 | -32 | x | x | 2 | x
CC(C)C[C@@H]1NC(=O)[C@@H]2CSCCS(=O)(=O)N2C1=O | -2 | x | x | 1 | x
Cc1cc(=O)oc2c3c(cc(OCC(=O)NCC(=O)O)c12)OC(C)(C)CC3 | 0 | 6 | 1 | 4 | 2
CC(=NO)C1CCC2C3CCC4=CC(=NO)CCC4(C)C3C(O)CC12C (stereo not drawn) | 67* | x | x | 21 | x
CC1Cc2ccccc2N1C(=O)CSc1nncs1 (stereo not drawn) | -14 | -1 | 0 | 5 | -4
CC(C)(C)C(=O)/C=c1\s/c(=C\c2ccc(-c3ccc([N+](=O)[O-])cc3)o2)c(=O)n1CC(=O)NC(N)=O | 59* | 36* | 47* | 53* | -8
CC1=NN(c2ccccc2)C(=O)/C1=C\C=C1\N(C)c2ccccc2C1(C)C | 19 | 31* | 36* | 54* | -13
O=C1CCC(N2C(=O)c3ccccc3C2=O)C(=O)N1 (stereo not drawn) | -8 | 0 | 1 | 2 | 0
Cc1cccc2c1cnn2C(=O)Nc1cc(F)ccc1F | -20 | 0 | 0 | 10 | 3
COc1ccccc1CNC(=O)C1CCC(CNS(=O)(=O)c2cccc3cccnc23)CC1 (stereo not drawn) | -8 | -2 | 0 | 2 | -2
COc1ccc(CNCC(O)COc2ccc(C(C)(C)c3ccccc3)cc2)cc1 (stereo not drawn) | 5 | 12 | 10 | 41* | -16
COc1ccc(CNC(=O)C2CCN(c3cc(C(=O)Nc4cccc(OC)c4)ccn3)CC2)cc1 | 49* | 1 | 3 | 3 | -10
O=C(NNC(=S)Nc1ccccc1)c1cc(-c2cccnc2)nc2ccccc12 | 21 | 0 | 0 | 7 | -3
COc1ccccc1NS(=O)(=O)c1cc(NC(=O)CCC2CCCC2)ccc1N1CCOCC1 | -3 | 0 | 1 | 1 | -9
COc1ccccc1N(CC(=O)NCCSCc1ccccc1)S(=O)(=O)c1ccccc1 | 65* | x | x | 7 | x
COc1cc(NC(=O)c2ccno2)cc(C(=O)Nc2cccc(C(F)(F)F)c2)c1 | 38 | 14 | 13 | 18 | -14
COc1ccc(CCCC(=O)NCCc2ccccc2)cc1 | -15 | x | x | -1 | x
COc1cc(CNCCO)cc(Br)c1OCc1ccccc1Cl | 2 | 10 | 10 | 37 | -5
SMILES | TAAR1 antag | OXTR ag | V1aR counter | TAAR1 ag | OXTR potentiate
COc1cccc(C(=O)N[C@H](C(=O)N2CCC[C@H]2C(=O)NC2CCCC2)C2CCCCC2)c1 | -23 | x | x | -1 | x
CN(C)C(=O)CSc1nnc(-c2cc(-c3cccs3)nc3ccccc23)o1 | 50* | 1 | 0 | 15 | -8
O=C(Nc1nccs1)c1cn(-c2ccccc2)nc1-c1ccncc1 | 39 | -2 | 0 | 38* | -4
O=C(COC(=O)Cc1ccc(Cl)cc1)Nc1ccccc1-c1ccccc1 | -2 | -2 | 0 | 2 | -4
O=C(CC1(CC2=NS(=O)(=O)c3ccccc3N2)CCCC1)NCCc1ccccc1 | 59* | 2 | 5 | 28 | -7
O=C(N/N=C/c1ccncc1)c1cccc(NC(=O)c2ccccc2Cl)c1 | 50* | 1 | 1 | 16 | -14
Cc1cccc(NC(=O)c2ccc(N(C)C3CCCCC3)c([N+](=O)[O-])c2)n1 | 63* | -1 | -1 | 8 | -10
COc1cc(CNC2CCCC2)cc(Cl)c1OCc1ccccc1F | 27 | 12 | 6 | 39* | -15
COc1ccc(-c2cc(C(=O)Nc3ccc(C(N)=O)cc3)c3ccccc3n2)cc1OC | 54* | 0 | 0 | 12 | -13
CCOc1ccc(C(=O)NCC(=O)NNC(=O)CN(C)S(=O)(=O)c2ccc(Cl)cc2)cc1 | -11 | 0 | 0 | -1 | -3
O=C(CCS(=O)(=O)c1ccc2c(c1)NC(=O)CO2)NCc1ccccc1 | -16 | 0 | 0 | 1 | -2
CC(C)Cc1nnc(NC(=O)CCNC(=O)c2ccco2)s1 | -1 | 1 | 1 | 2 | -8
Cc1ccc(NC(=O)CSc2nnc(-c3ccco3)n2N)cc1F | -33 | -1 | 3 | 41* | -6
CCOC(=O)C1=C(COC(=O)/C=C/c2cccc(F)c2)NC(=O)NC1C (stereo not drawn) | 52* | 2 | 1 | 18 | -6
CCOC(=O)c1ccc(NC(=S)NCCc2ccccc2)cc1 | 4 | 9 | 11 | 39* | -16
COC(=O)c1cc2c(ccn2-c2ccc(F)cc2)n1CC(C)C | -17 | 0 | 2 | 44* | 2
Cc1c(C(=O)Nc2ccc3c(c2)OCCO3)sc2nc(-c3ccccc3)cn12 | 64* | 8 | 6 | 10 | -13
CC(=O)n1c(-c2ccccc2)c(CO)c2ccccc21 | -3 | 0 | 0 | 2 | -13
CSc1ncnc2c1ncn2CCCNCc1ccc2c(c1)OCO2 | -3 | x | x | 0 | x
COc1cc(C(C2=C(O)CC(C)(C)CC2=O)C2C(=O)CC(C)(C)CC2=O)cc(OC)c1OC (stereo not drawn) | 0 | -1 | 1 | 3 | -9
O=C(COc1ccc(-c2ccccc2)cc1)N/N=C/c1ccccc1Br | 17 | 0 | 0 | 0 | -11
O=C(CCS(=O)(=O)c1ccc(Cl)cc1)Nc1ccc(N2CCOCC2)cc1 | -27 | 3 | 5 | 3 | -18
CC(C)(O)C#Cc1ccc(C(=O)N2CCCC(CCC(=O)NCc3ccccc3F)C2)cc1 (stereo not drawn) | 12 | 1 | 2 | 0 | -5
CCOC(=O)C1=CCC(c2cccc3ccccc23)N(S(=O)(=O)c2ccc(C)cc2)C1 (stereo not drawn) | -5 | x | x | 0 | x
COC(=O)C1=C(Cn2cnc3ccccc32)NC(=O)NC1c1cc(C)ccc1C (stereo not drawn) | 28 | 0 | 6 | 5 | -2
CCOC(=O)c1ccc(S(=O)(=O)Nc2ccccc2-c2nnn(CC)n2)cc1 | 53* | x | x | 4 | x

Bioassay records (PubChem)
